In ChEMBL document CHEMBL1141480 (Bioorg Med Chem Lett, 2008):
≈ marks a conversion by molar mass, not a printed value.

Assays:
Osteoclast = test: Inhibition of bone resorption in rabbit osteoclast; conditions: Oryctolagus cuniculus
Cathepsin B [1] = molecular target: T1, Cathepsin B (Homo sapiens, UniProt P07858); test: Inhibition of cathepsin B in human HepG2 cells; assay type: cell-based
Summary of the method: (§1)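 Whole-cell enzyme occupancy assays run as previously described: human HepG2 cells for cathepsin B and L, and Ramos cells for cathepsin S. Read-out is IC50.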

Cathepsin S [2] = molecular target: T2, Cathepsin S (Homo sapiens, UniProt P25774); test: Inhibition of cathepsin S in human ramos cells; assay type: cell-based; summary of the method: as §1
T2 sequence (P25774 whole entry): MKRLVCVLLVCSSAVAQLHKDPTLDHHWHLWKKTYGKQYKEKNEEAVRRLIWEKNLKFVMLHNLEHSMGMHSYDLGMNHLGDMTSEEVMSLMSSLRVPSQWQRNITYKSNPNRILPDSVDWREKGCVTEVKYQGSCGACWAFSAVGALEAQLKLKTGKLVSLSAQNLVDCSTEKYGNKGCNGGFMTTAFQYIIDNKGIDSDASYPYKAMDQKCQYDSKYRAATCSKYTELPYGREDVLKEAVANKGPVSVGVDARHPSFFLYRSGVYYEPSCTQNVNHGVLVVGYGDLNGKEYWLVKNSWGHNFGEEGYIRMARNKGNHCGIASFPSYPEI

Cathepsin K [3] = molecular target: Cathepsin K (Homo sapiens, UniProt P43235); test: Inhibition of humanized rabbit cathepsin K
Cathepsin B [4] = molecular target: T1, Cathepsin B; test: Inhibition of cathepsin B
Summary of the method: (§2)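 Purified human cathepsin enzymes, with assay conditions per an earlier report. Read-out is IC50; standard deviations were typically within 35% of the IC50.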

Procathepsin L [5] = molecular target: T3, Procathepsin L (Homo sapiens, UniProt P07711); test: Inhibition of cathepsin L; summary of the method: as §2
T3 sequence (P07711 whole entry): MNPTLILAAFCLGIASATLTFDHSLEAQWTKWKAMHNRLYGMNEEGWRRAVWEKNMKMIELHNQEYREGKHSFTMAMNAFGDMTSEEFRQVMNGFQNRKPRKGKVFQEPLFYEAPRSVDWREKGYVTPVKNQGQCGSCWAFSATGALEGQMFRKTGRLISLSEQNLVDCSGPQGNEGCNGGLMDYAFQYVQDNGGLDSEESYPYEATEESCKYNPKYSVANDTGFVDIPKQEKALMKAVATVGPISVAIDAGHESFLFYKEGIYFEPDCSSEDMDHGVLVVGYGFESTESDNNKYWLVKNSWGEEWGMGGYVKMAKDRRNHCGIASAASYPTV

Cathepsin S [6] = molecular target: T2, Cathepsin S; test: Inhibition of cathepsin S; summary of the method: as §2
Cathepsin F = molecular target: T4, Cathepsin F (Homo sapiens, UniProt Q9UBX1); test: Inhibition of cathepsin F; summary of the method: as §2
T4 sequence (Q9UBX1 whole entry): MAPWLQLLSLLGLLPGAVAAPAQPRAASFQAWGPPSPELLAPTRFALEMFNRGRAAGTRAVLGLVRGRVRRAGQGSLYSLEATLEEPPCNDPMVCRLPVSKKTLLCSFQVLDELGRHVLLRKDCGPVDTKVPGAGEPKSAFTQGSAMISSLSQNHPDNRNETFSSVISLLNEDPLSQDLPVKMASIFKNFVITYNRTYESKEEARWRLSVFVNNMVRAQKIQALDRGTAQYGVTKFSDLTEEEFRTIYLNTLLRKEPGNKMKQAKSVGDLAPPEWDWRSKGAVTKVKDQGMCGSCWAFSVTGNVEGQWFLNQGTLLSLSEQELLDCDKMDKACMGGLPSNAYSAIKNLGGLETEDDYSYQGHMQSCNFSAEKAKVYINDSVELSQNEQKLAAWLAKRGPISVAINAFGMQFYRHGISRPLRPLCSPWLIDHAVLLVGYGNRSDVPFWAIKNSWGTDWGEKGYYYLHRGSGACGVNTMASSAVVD

Cathepsin L2 = molecular target: T5, Cathepsin L2 (Homo sapiens, UniProt O60911); test: Inhibition of cathepsin V; summary of the method: as §2
T5 sequence (O60911 whole entry): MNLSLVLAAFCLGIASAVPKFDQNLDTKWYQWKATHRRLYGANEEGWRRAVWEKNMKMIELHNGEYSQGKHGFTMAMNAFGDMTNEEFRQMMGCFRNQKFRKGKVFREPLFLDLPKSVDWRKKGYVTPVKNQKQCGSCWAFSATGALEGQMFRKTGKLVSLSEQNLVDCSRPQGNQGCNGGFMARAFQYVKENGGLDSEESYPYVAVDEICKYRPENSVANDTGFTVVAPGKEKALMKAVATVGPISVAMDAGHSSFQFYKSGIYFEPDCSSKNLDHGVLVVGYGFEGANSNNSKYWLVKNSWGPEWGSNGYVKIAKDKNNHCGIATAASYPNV

Dipeptidyl peptidase 1 = Dipeptidyl peptidase 1 (Homo sapiens, UniProt P53634); test: Inhibition of cathepsin C; summary of the method: as §2
Chain of Dipeptidyl peptidase 1 (P53634 25-134 limits assumed): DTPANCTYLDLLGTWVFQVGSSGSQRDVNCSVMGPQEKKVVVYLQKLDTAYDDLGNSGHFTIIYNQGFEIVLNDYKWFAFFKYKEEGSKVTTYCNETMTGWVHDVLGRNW
Chain of Dipeptidyl peptidase 1 (P53634 231-394 limits assumed): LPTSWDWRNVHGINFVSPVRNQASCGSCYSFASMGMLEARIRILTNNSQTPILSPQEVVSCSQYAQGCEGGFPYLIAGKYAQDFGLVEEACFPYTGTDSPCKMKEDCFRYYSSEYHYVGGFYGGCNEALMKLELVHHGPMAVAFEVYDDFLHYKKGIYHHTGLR
Chain of Dipeptidyl peptidase 1 (P53634 395-463 limits assumed): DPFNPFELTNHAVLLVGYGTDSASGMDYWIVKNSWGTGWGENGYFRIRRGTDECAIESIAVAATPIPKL

Pro-cathepsin H = molecular target: T6, Pro-cathepsin H (Homo sapiens, UniProt P09668); test: Inhibition of cathepsin H; summary of the method: as §2
T6 sequence (P09668 whole entry): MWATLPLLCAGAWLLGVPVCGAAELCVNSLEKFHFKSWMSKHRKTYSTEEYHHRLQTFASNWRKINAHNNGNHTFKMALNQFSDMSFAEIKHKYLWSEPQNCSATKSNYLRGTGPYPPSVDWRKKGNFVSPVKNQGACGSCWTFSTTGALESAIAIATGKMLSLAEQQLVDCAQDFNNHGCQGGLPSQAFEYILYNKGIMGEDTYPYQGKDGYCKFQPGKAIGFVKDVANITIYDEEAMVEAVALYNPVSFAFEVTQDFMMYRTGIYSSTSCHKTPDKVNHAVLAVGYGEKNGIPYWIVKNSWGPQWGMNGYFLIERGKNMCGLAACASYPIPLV

Cathepsin Z = Cathepsin Z (Homo sapiens, UniProt Q9UBR2); test: Inhibition of cathepsin Z
Chain of Cathepsin Z (Q9UBR2 whole entry): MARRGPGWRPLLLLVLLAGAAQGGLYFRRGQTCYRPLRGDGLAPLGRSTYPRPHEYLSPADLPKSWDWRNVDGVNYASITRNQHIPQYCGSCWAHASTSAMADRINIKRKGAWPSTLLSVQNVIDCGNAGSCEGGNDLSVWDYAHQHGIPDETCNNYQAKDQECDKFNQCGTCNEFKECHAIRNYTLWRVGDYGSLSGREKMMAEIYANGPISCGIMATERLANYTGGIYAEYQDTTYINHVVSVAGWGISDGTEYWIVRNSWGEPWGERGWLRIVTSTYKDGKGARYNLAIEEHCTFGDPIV

Cathepsin K [7] = molecular target: T7, Cathepsin K (Homo sapiens, UniProt P43235); test: Inhibition of human cathepsin K
T7 sequence (P43235 whole entry): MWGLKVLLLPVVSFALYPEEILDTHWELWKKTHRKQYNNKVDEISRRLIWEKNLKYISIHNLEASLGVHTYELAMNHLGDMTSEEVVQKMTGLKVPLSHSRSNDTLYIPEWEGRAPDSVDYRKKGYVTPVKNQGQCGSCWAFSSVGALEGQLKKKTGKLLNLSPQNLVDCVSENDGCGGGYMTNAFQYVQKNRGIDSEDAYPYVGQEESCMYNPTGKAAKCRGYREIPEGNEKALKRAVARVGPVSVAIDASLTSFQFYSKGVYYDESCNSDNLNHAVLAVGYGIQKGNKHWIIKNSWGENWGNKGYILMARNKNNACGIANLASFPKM

Cathepsin K [8] = molecular target: T8, Cathepsin K (Oryctolagus cuniculus, UniProt P43236); test: Inhibition of rabbit cathepsin K
T8 sequence (P43236 whole entry): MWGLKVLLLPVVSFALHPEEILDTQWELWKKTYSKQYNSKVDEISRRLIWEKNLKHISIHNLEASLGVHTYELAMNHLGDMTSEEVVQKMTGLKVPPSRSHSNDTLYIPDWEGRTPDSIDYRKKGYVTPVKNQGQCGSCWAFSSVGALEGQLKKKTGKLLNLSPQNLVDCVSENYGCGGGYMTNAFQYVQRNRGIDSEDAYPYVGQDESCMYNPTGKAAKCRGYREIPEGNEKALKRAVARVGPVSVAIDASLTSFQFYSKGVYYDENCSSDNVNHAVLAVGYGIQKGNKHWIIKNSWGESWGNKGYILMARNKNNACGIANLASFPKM

Procathepsin L [9] = molecular target: T3, Procathepsin L; test: Inhibition of cathepsin L in human HepG2 cells; assay type: cell-based
[10] = Metabolic stability in rhesus monkey hepatocyte at 20 uM after 2 hrs assessed as recovery of parent compound; assay type: ADME, cell-based, Macaca mulatta; conditions: hepatocytes, read-out: Stability
[11] = Metabolic stability in human hepatocyte at 20 uM after 2 hrs assessed as recovery of parent compound; assay type: ADME, cell-based; conditions: hepatocytes, read-out: Stability
[12] = Metabolic stability in dog hepatocyte at 20 uM after 2 hrs assessed as recovery of parent compound; assay type: ADME, cell-based, Canis lupus familiaris; conditions: hepatocytes, read-out: Stability
[13] = Oral bioavailability in rat at 10 mg/kg; assay type: ADME, organism-based; conditions: in vivo
[14] = Clearance in rat at 10 mg/kg, po; assay type: ADME, organism-based; design: dose 10 mg/kg, route oral; conditions: in vivo
[15] = Half life in rat at 10 mg/kg, po; assay type: ADME, organism-based; design: dose 10 mg/kg, route oral; conditions: in vivo
Rattus norvegicus = test: Volume of distribution at steady state in rat at 10 mg/kg, po; assay type: ADME, organism-based; design: dose 10 mg/kg, route oral; conditions: in vivo
[16] = Oral bioavailability in dog at 5 mg/kg; assay type: ADME, organism-based, Canis lupus familiaris; conditions: in vivo
[17] = Clearance in dog at 5 mg/kg, po; assay type: ADME, organism-based, Canis lupus familiaris; design: dose 5 mg/kg, route oral; conditions: in vivo
[18] = Half life in dog at 5 mg/kg, po; assay type: ADME, organism-based, Canis lupus familiaris; design: dose 5 mg/kg, route oral; conditions: in vivo
Canis familiaris = test: Volume of distribution at steady state in dog at 5 mg/kg, po; assay type: ADME, organism-based, Canis lupus familiaris; design: dose 5 mg/kg, route oral; conditions: in vivo
[19] = Oral bioavailability in rhesus monkey at 5 mg/kg; assay type: ADME, organism-based, Macaca mulatta; conditions: in vivo
[20] = Clearance in rhesus monkey at 5 mg/kg, po; assay type: ADME, organism-based, Macaca mulatta; design: dose 5 mg/kg, route oral; conditions: in vivo
[21] = Half life in rhesus monkey at 5 mg/kg, po; assay type: ADME, organism-based, Macaca mulatta; design: dose 5 mg/kg, route oral; conditions: in vivo
Rhesus monkey = test: Volume of distribution at steady state in rhesus monkey at 5 mg/kg, po; assay type: ADME, organism-based, Macaca mulatta; design: dose 5 mg/kg, route oral; conditions: in vivo
[22] = Inhibition of antigen presenting mouse B cells; assay type: functional, cell-based
Splenocyte = test: Inhibition of MHC 2 invariant chain iip10 in mouse splenocytes; assay type: functional, cell-based
Fibroblast = test: Accumulation of intracellular type I collagen in human dermal fibroblast upto 10 uM; assay type: functional
Summary of the method: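 Primary human dermal fibroblasts were grown in 3-D collagen gel, with inhibitors present for the final 3 days at concentrations up to 10 µM. Cells were freed from the gel with collagenase, fixed and permeabilized. Intracellular type I collagen was stained with an anti-type I collagen mAb plus a FITC-labelled secondary antibody and quantified by flow cytometry.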

[23] = Half life in monkey; assay type: ADME, organism-based, Macaca mulatta; conditions: rhesus monkey, in vivo
[24] = Clearance in monkey; assay type: ADME, organism-based, Macaca mulatta; conditions: rhesus monkey, in vivo

CC(C)C[C@H](NC(=O)c1cc2ccccc2o1)C(=O)N[C@H]1CC[C@@H](C)N(S(=O)(=O)c2ccccn2)CC1=O [RELACATIB]
IC50 (Osteoclast): 0.015 µM | IC50 (Cathepsin B [1]): 0.014 µM | IC50 (Cathepsin S [2]): 0.008 µM

CC(C)C[C@H](N[C@@H](c1ccc(-c2ccc(S(C)(=O)=O)cc2)cc1)C(F)(F)F)C(=O)NC(C)(C)C#N
IC50 (Cathepsin K [3]): 0.004 µM | IC50 (Cathepsin B [4]): > 10 µM | IC50 (Procathepsin L [5]): > 10 µM | IC50 (Cathepsin S [6]): 2.49 µM

CC(C)(F)C[C@H](N[C@@H](c1ccc(-c2ccc(S(C)(=O)=O)cc2)cc1)C(F)(F)F)C(=O)NC1(C#N)CC1 [ODANACATIB]
IC50 (Cathepsin K [3]): 0.0002 µM | IC50 (Cathepsin B [4]): 1.03 µM | IC50 (Procathepsin L [5]): 3 µM | IC50 (Cathepsin S [6]): 0.06 µM | IC50 (Cathepsin F): 0.795 µM | IC50 (Cathepsin L2): 0.762 µM | IC50 (Dipeptidyl peptidase 1): > 10 µM | IC50 (Pro-cathepsin H): > 10 µM | IC50 (Cathepsin Z): > 10 µM | IC50 (Cathepsin K [7]): 0.0002 µM | IC50 (Cathepsin K [8]): 0.001 µM | IC50 (Osteoclast): 0.023 µM | IC50 (Cathepsin B [1]): 1.05 µM | IC50 (Procathepsin L [9]): 4.84 µM | IC50 (Cathepsin S [2]): 0.045 µM | remaining at 2 h, 20 µM [10]: 98% | remaining at 2 h, 20 µM [11]: > 99% | remaining at 2 h, 20 µM [12]: > 99% | bioavailability [13]: 8% | CL/F [14]: 2 mL/min/kg | half-life [15]: 6 h | Vdss (Rattus norvegicus): 1.1 L/kg | bioavailability [16]: 6% | CL/F [17]: 0.13 mL/min/kg | half-life [18]: 57 h | Vdss (Canis familiaris): 0.6 L/kg | bioavailability [19]: 7% | CL/F [20]: 6.1 mL/min/kg | half-life [21]: 18 h | Vdss (Rhesus monkey): 1.6 L/kg | IC50 [22]: 1.5 µM | MIC (Splenocyte): 1 µM (≈ 0.526 µg/mL)

CCCN1CCN(c2ccc(C(=O)NC3(C(=O)NCC#N)CCCCC3)cc2)CC1 [BALICATIB]
Activity (Fibroblast): 3

CC(C)C[C@H](N[C@@H](c1ccc(-c2ccc(S(C)(=O)=O)cc2)cc1)C(F)(F)F)C(=O)N[C@H](C#N)Cc1ccccc1
IC50 (Cathepsin K [3]): 0.0006 µM | IC50 (Cathepsin B [4]): 0.953 µM | IC50 (Procathepsin L [5]): 0.067 µM | IC50 (Cathepsin S [6]): 0.038 µM

CC(C)C[C@H](N[C@@H](c1ccc(-c2ccc(S(C)(=O)=O)cc2)cc1)C(F)(F)F)C(=O)NCC#N
half-life [23]: 2 h | clearance [24]: 7.5 mL/min/kg | IC50 (Cathepsin K [3]): 0.0002 µM | IC50 (Cathepsin K [8]): 0.0008 µM | IC50 (Osteoclast): 0.013 µM

CC(C)C[C@H](N[C@@H](c1ccc(-c2ccc(S(C)(=O)=O)cc2)cc1)C(F)(F)F)C(=O)NC(C#N)c1ccccc1 (mixture of isomers)
IC50 (Cathepsin K [3]): 0.0006 µM | IC50 (Cathepsin B [4]): 3.45 µM | IC50 (Procathepsin L [5]): 0.667 µM | IC50 (Cathepsin S [6]): 0.217 µM

CC(C)C[C@H](N[C@@H](c1ccc(-c2ccc(S(C)(=O)=O)cc2)cc1)C(F)(F)F)C(=O)N[C@@H](C)C#N
IC50 (Cathepsin K [3]): 0.0012 µM | IC50 (Cathepsin B [4]): > 10 µM | IC50 (Procathepsin L [5]): 3.39 µM | IC50 (Cathepsin S [6]): 2.24 µM

CC(C)C[C@H](N[C@@H](c1ccc(-c2ccc(S(C)(=O)=O)cc2)cc1)C(F)(F)F)C(=O)N[C@@H](C#N)Cc1ccccc1
IC50 (Cathepsin K [3]): 0.0051 µM | IC50 (Cathepsin B [4]): > 10 µM | IC50 (Procathepsin L [5]): 2.94 µM | IC50 (Cathepsin S [6]): 2.83 µM
